Measured values published in ChEMBL document CHEMBL4382250, “Structure-based exploration and pharmacological evaluation of N-substituted piperidin-4-yl-methanamine CXCR4 chemokine receptor antagonists” (Eur J Med Chem, 2019).
Active and inactive are the calls of the source. The calls are words filed in the database; no cut-off is given here.

Tests used:
[1] = biological target: T1, C-X-C chemokine receptor type 4 (Homo sapiens, UniProt P61073); test: Displacement of [125I]-CXCL12 from human CXCR4 receptor expressed in HEK293T cell membranes after 2 hrs by scintillation counting analysis
T1 sequence (P61073 whole entry): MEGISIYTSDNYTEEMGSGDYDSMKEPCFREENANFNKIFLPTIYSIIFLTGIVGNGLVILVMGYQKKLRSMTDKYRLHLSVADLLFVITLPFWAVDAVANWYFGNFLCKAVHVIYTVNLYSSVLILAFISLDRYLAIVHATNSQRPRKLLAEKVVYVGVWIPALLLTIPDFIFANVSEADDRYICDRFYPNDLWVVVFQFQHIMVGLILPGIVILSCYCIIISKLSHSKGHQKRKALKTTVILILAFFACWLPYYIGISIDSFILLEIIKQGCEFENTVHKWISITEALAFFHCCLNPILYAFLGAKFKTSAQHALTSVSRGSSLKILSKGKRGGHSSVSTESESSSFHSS
Outline: (§1)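 Membranes (5 µg/well) from HEK293T transiently transfected with hCXCR4, incubated 2 h at 25 °C with 50 pM ¹²⁵I-CXCL12 in HEPES pH 7.4 buffer with CaCl₂, MgCl₂, NaCl, 1% BSA. Filtration through PEI-soaked GF/C, then scintillation counting. Non-specific binding defined by 10⁻⁵ M IT1t; three-parameter fit for pIC₅₀. Single-point displacement at 100 μM vs IT1t (100%). N = 3, triplicate.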

[2] = biological target: T1, C-X-C chemokine receptor type 4; test: Displacement of [125I]-CXCL12 from human CXCR4 receptor expressed in HEK293T cell membranes at 100 uM after 2 hrs by scintillation counting analysis relative to IT1t; outline: as §1
[3] = biological target: T1, C-X-C chemokine receptor type 4; test: Displacement of [125I]-CXCL12 from human CXCR4 receptor expressed in HEK293T cell membranes at 63 uM after 2 hrs by scintillation counting analysis relative to IT1t
Outline: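 hCXCR4 membranes from transiently transfected HEK293T, competing against ¹²⁵I-CXCL12 at 40 pM, 2 h at 25 °C, filtration and scintillation counting. Percentage displacement by ligand at 63 μM relative to IT1t at 63 μM (100%). N = 3, triplicate.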

[4] = biological target: T1, C-X-C chemokine receptor type 4; test: (§2) Antagonist activity at human DEF3-RLuc fused CXCR4 receptor expressed in HEK293T cells co-expressing DEF3-Beta-arrestin-2-mVenus assessed as inhibition of CXCL12-induced beta-arrestin2 recruitment preincubated for 60 mins followed by CXCL12 addition measured after 20 mins by BRET assay; type: cell-based
[5] = biological target: T1, C-X-C chemokine receptor type 4; test: as §2, with “recruitment at 100 uM” for “recruitment”, “assay relative to IT1t” for “assay”; type: cell-based
Outline: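 HEK293T cells transiently co-transfected (PEI) with hCXCR4-RLuc and β-arrestin-2-mVenus, assayed two days later in HBSS. Compound given 60 min before 10 nM CXCL12 with 5 µM coelenterazine-h; RLuc (480 nm) and 540 nm read after 20 min. BRET ratio expressed as fold over vehicle. Single-concentration inhibition at 100 μM, IT1t as 100%. N = 3, triplicate.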

[6] = biological target: T1, C-X-C chemokine receptor type 4; test: Non-competitive antagonist activity at human CXCR4 receptor expressed in HEK293T cells co-expressing galphai1 assessed as inhibition of CXCL12-induced receptor activation up to 100 uM preincubated for 30 mins followed by CXCL12 addition and measured after 20 mins by FRET assay; type: cell-based
Outline: (§3)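 HEK293T transfected (Effectene) with CXCR4 and a Gαi1 FRET sensor, seeded on poly-D-lysine, read 24 h later at 37 °C in HEPES buffer pH 7.3. Antagonist at 0.1, 1, 10 or 100 µM (final, from DMSO) for 30 min, 5 min pre-read, then increasing CXCL12, FRET read 20 min (ex 420, em 485/540 nm). CXCL12 curves built per antagonist level; 3–5 repeats.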

[7] = biological target: T1, C-X-C chemokine receptor type 4; test: Displacement of CXCL12-red from human NLuc-tagged CXCR4 receptor expressed in HEK293T cell membranes after 2 hrs by NanoBRET assay
Outline: (§4)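 Membranes (10 µg/well) from HEK293G cells stably expressing sig-NLuc–CXCR4 (G418-selected), in HBSS pH 7.4. CXCL12-red (50 nM) and competitor added together, 2 h at 37 °C; 10 µM furimazine, emissions at 460 and >610 nm read 5 min later, BRET ratio >610/460. Normalized to buffer (0%) and IT1t (100%); N = 3, triplicate.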

[8] = biological target: T1, C-X-C chemokine receptor type 4; test: Antagonist activity at human DEF3-fused CXCR4 receptor expressed in HEK293T cells co-expressing DAN1-HA-Galphaq/i5 assessed as inhibition of CXCL12-induced IP3 accumulation after 90 mins in presence of [3H]-myo-inositol by scintillation counting analysis; type: functional, cell-based
Outline: (§5)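 HEK293T co-transfected (PEI) with CXCR4 and HA-Gαq/i5, moved next day to poly-L-lysine wells and labelled overnight with 1 µCi/mL [³H]-myo-inositol in inositol-free DMEM. Antagonist dilutions with 10 nM CXCL12, 10 mM LiCl, 0.05% BSA in HEPES saline pH 7.4, 1.5 h at 37 °C. InsP isolated on […] columns, then scintillation counted. Single-point at 100 μM vs IT1t; N ≥ 3, triplicate.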

[9] = biological target: T1, C-X-C chemokine receptor type 4; test: Antagonist activity at human DEF3-fused CXCR4 receptor expressed in HEK293T cells co-expressing DAN1-HA-Galphaq/i5 assessed as inhibition of CXCL12-induced IP3 accumulation at 100 uM after 90 mins in presence of [3H]-myo-inositol by scintillation counting analysis relative to IT1t; type: functional, cell-based; outline: as §5
[10] = biological target: T1, C-X-C chemokine receptor type 4; test: Displacement of CXCL12-red from human NLuc-tagged CXCR4 receptor expressed in HEK293T cell membranes at 100 uM after 2 hrs by NanoBRET assay relative to IT1t; outline: as §4
[11] = biological target: T1, C-X-C chemokine receptor type 4; test: Competitive antagonist activity at human CXCR4 receptor expressed in HEK293T cells co-expressing galphai1 assessed as inhibition of CXCL12-induced receptor activation up to 100 uM preincubated for 30 mins followed by CXCL12 addition and measured after 20 mins by FRET assay; type: cell-based; outline: as §3

IC50 [1] [nM] | inhibition [2] [%] | SMILES | other results
2000 | 89 | Clc1ccccc1CN1CCC(CNCc2cccnc2)CC1 | –
1000 | 62 | Cc1ccc(CNCC2CCN(Cc3ccccc3Cl)CC2)cc1 | –
2510 | 85 | COc1ccccc1CN1CCC(CNCc2ccccc2)CC1 | –
501 | 78 | Clc1ccccc1CN1CCC(CNCc2ccc3ccccc3c2)CC1 | –
251 | 60 | Cc1cccc(CNCC2CCN(Cc3c(Cl)cccc3Cl)CC2)c1 | –
794 | 74 | Cc1cccc(CNCC2CCN(Cc3cccc(Cl)c3Cl)CC2)c1 | –
200 | 80 | Clc1ccccc1CNCC1CCN(Cc2ccccc2Cl)CC1 | –
501 | 98 | Clc1ccccc1CN1CCC(CNCc2cccc(-c3ccccc3)c2)CC1 | IC50 [4]: 2510 nM; inhibition [5]: 102%; inhibition [6]: Active; IC50 [7]: 631 nM; IC50 [8]: 1260 nM; inhibition [8]: Dose-dependent effect; inhibition [9]: 94%; inhibition [10]: 98%
2510 | 13 | Clc1ccccc1CN1CCC(CNCc2cccc(Cl)c2Cl)CC1 | –
158 | 63 | Cc1cccc(CNCC2CCN(Cc3ccccc3Cl)CC2)c1 | IC50 [4]: 3160 nM; inhibition [5]: 97%; inhibition [6]: Active; IC50 [7]: 1000 nM; IC50 [8]: 1000 nM; inhibition [8]: Dose-dependent effect; inhibition [9]: 87%; inhibition [10]: 73%
251 | 72 | Clc1ccccc1CN1CCC(CNCc2ccc3c(c2)OCO3)CC1 | –
1000 | 96 | Clc1ccccc1CN1CCC(CNCc2c[nH]cn2)CC1 | –
316 | 87 | Clc1ccccc1CN1CCC(CNCc2ccccc2)CC1 | IC50 [4]: 3980 nM; inhibition [5]: 103%; IC50 [7]: 794 nM; IC50 [8]: 2000 nM; inhibition [8]: Dose-dependent effect; inhibition [11]: Active; inhibition [9]: 93%; inhibition [10]: 84%
316 | 98 | Oc1ccc(CNCC2CCN(Cc3ccccc3Cl)CC2)cc1 | –
631 | 80 | Clc1ccc(CNCC2CCN(Cc3ccccc3Cl)CC2)cc1 | –
10000 | 72 | c1ccc(CNCC2CCN(Cc3ccccc3)CC2)cc1 | –
316 | 65 | Clc1cccc(CNCC2CCN(Cc3ccccc3Cl)CC2)c1 | –
794 | 84 | COc1ccccc1CN1CCC(CNCc2cccc(C)c2)CC1 | –
1260 | 88 | COc1ccc(CNCC2CCN(Cc3ccccc3Cl)CC2)cc1 | –
251 | 72 | Cc1ccccc1CNCC1CCN(Cc2ccccc2Cl)CC1 | –

Continued, compound first:

SMILES | IC50 [1] [nM] | inhibition [2] [%] | other results
Cc1cccc(CNCC2CCN(Cc3cccc(Cl)c3)CC2)c1 | 2510 | 86 | –
COc1ccccc1CN1CCC(CN)CC1 | > 10000 | 67 | –
NCC1CCN(Cc2ccccc2Cl)CC1 | 10000 | – | inhibition [3]: 69%
CN(C)CCCNCc1ccc(Cl)c(Cl)c1 | > 10000 | – | inhibition [3]: 70%
NCC1CCN(Cc2ccc(Cl)c(Cl)c2)CC1 | > 10000 | 67 | –
CCC[C@H](C)c1cc(CN(C)C)c(O)cc1CN(C)C | – | – | inhibition [3]: > 50%
NCCC1CCN(Cc2ccccc2Cl)CC1 | > 10000 | 56 | –
CCc1cccc(CNCC2CCN(Cc3ccccc3OC)CC2)c1 | 794 | 81 | –
Cc1ccccc1CN1CCC(CN)CC1 | > 10000 | 81 | –
Oc1ccc(CN2CCC(CNCc3ccccc3)CC2)cc1 | > 10000 | 65 | IC50 [4]: > 31600 nM; IC50 [8]: > 31600 nM
Cc1cccc(CNCC2CCN(Cc3ccc(Cl)cc3)CC2)c1 | 10000 | 86 | –
NCC1CCN(CC2CCCCC2)CC1 | > 10000 | 59 | –
Clc1ccccc1CN1CCC(CNCC2CCCCC2)CC1 | 3160 | 77 | –
c1cc(CN2CCCNCCNCCCNCC2)ccc1CN1CCCNCCNCCCNCC1 | – | – | inhibition [11]: Active
CCCNCC1CCN(Cc2ccccc2C)CC1 | – | – | inhibition [3]: > 50%
